The source of these data is ChEMBL document CHEMBL1955737, “Diarylpyrimidine-dihydrobenzyloxopyrimidine hybrids: new, wide-spectrum anti-HIV-1 agents active at (sub)-nanomolar level” (J Med Chem, 2011).

The nature of data set [1]: Selectivity index, ratio of CC50 for human MT4 cells to EC50 for HIV 1 NL4-3. It is filed as toxicity, cell-based. The conditions noted are these: read-out: Ratio CC50/EC50. The essentials:
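CC50 from mock-infected MT-4 cells and EC50 against HIV-1 NL4-3 in infected MT-4 cells, both by day-5 MTT viability read-out; index computed as CC50/EC50(NL4-3); means of at least two experiments.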

Data set [2] relates to Human immunodeficiency virus 1. Description: Ratio of ID50 for HIV 1 reverse transcriptase Y188L mutant to ID50 for wild type HIV 1 NL4-3 reverse transcriptase. The essentials: (§1)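 Recombinant HIV-1 RT (wild type or K103N, L100I, Y181I or Y188L), purified to >95%, at 2-4 nM. RNA-dependent DNA polymerase assay with 0.5 μg poly(rA)/oligo(dT) 10:1 (0.3 μM 3'-OH ends) and 10 μM [3H]dTTP in 8% final DMSO. Initial velocities were taken from aliquots sampled every 2 min. […] The ratio is mutant ID50 over wild-type ID50. Means of at least three experiments.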

Data set [3] has as its system Human immunodeficiency virus 1. The data set is described as follows: Ratio of ID50 for HIV 1 reverse transcriptase Y181I mutant to ID50 for wild type HIV 1 NL4-3 reverse transcriptase. The essentials: as §1
Data set [4] has as its system Human immunodeficiency virus 1. The data set is described as follows: Ratio of ID50 for HIV 1 reverse transcriptase L100I mutant to ID50 for wild type HIV 1 NL4-3 reverse transcriptase. The procedure, abridged: as §1
Data set [5] relates to Human immunodeficiency virus 1. The data set is described as follows: Ratio of ID50 for HIV 1 reverse transcriptase K103N mutant to ID50 for wild type HIV 1 NL4-3 reverse transcriptase. The essentials: as §1
The subject of data set [6] is Human immunodeficiency virus 1. Description: Ratio of efavirenz EC50 to compound EC50 for wild type HIV 1 NL4-3 infected in human MT4 cells. The class given is functional.
Data set [7] can be described thus: Ratio of TMC120 CC50 to compound CC50 for human MT4 cells. The class given is ADME, cell-based.
The next data set relates to MT4. Description: Ratio of MC1220 CC50 to compound CC50 for human MT4 cells. The class given is ADME, cell-based.
Data set [8] concerns Human immunodeficiency virus 1. Description: Antiviral activity against wild type HIV 1 NL4-3 infected in human MT4 cells assessed as inhibition of virus-induced cytopathic effect after 5 days by MTT assay. It is filed as functional, organism-based. The conditions noted are these: Human immunodeficiency virus 1, NL4-3, MT4, 120 h. On the technique in general: Cytopathic effects are the visible damage that an infection or toxin causes in cultured cells.

Data set [9] is described as follows: Cytotoxicity against human MT4 cells assessed as cell viability by MTT assay. The class given is cell-based. Background: Formazan colour is commonly taken as a measure of viable cells.
Data set [10] has as its system Human immunodeficiency virus 1. Description: Antiviral activity against HIV 1 harboring reverse transcriptase K103N mutant infected in human MT4 cells assessed as inhibition of virus-induced cytopathic effect after 5 days by MTT assay. It is filed as functional, organism-based. Particulars: Human immunodeficiency virus 1, MT4, 120 h.
Data set [11] relates to Human immunodeficiency virus 1. The data set is described as follows: Antiviral activity against HIV 1 harboring reverse transcriptase Y181C mutant infected in human MT4 cells assessed as inhibition of virus-induced cytopathic effect after 5 days by MTT assay. The class given is functional, organism-based. Particulars: Human immunodeficiency virus 1, MT4, 120 h. The essentials: (§2)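 MT-4 cells (NIH AIDS Reagent Program) infected with the mutant HIV-1 strain in the presence of a range of drug concentrations. Mutant strains were from the MRC Centralised Facility for AIDS Reagents; IRLL98 carries K101Q, Y181C and G190A. Viable cells were counted by MTT colorimetry at day 5 post-infection. […] Values are means of at least two experiments.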

Data set [12] relates to Human immunodeficiency virus 1. Description: Antiviral activity against HIV 1 harboring reverse transcriptase Y188L mutant infected in human MT4 cells assessed as inhibition of virus-induced cytopathic effect after 5 days by MTT assay. The class given is functional, organism-based. The conditions noted are these: Human immunodeficiency virus 1, MT4, 120 h.
Data set [13] concerns Human immunodeficiency virus 1. Description: Resistance ratio of EC50 for HIV 1 harboring reverse transcriptase K103N mutant infected in human MT4 cells to EC50 for wild type HIV 1 NL4-3 infected in human MT4 cells. It is filed as functional. The essentials:
(§3)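 Fold change is the EC50 against the mutant strain (K103N, Y181C, Y188L or IRLL98) divided by the EC50 against wild-type NL4-3. Both EC50s come from MT-4 cells infected in the presence of a range of drug concentrations, with MTT viability read at day 5. Values are means of at least two experiments.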

Data set [14] deals with Human immunodeficiency virus 1. Description: Resistance ratio of EC50 for HIV 1 harboring reverse transcriptase Y181C mutant infected in human MT4 cells to EC50 for wild type HIV 1 NL4-3 infected in human MT4 cells. The class given is functional. The procedure, abridged: as §3
For data set [15], the system named is Human immunodeficiency virus 1. Description: Resistance ratio of EC50 for HIV 1 harboring reverse transcriptase Y188L mutant infected in human MT4 cells to EC50 for wild type HIV 1 NL4-3 infected in human MT4 cells. It is filed as functional. The essentials: as §3
Data set [16] relates to Human immunodeficiency virus type 1 reverse transcriptase (Human immunodeficiency virus 1), Q72547 [L100I].
Data set [17] concerns Human immunodeficiency virus type 1 reverse transcriptase (Human immunodeficiency virus 1), Q72547 [K103N].
The subject of data set [18] is Human immunodeficiency virus type 1 reverse transcriptase (Human immunodeficiency virus 1), Q72547 [Y181I].
In data set [19] the target is Human immunodeficiency virus type 1 reverse transcriptase (Human immunodeficiency virus 1) (UniProt Q72547).
Data set [20] concerns Human immunodeficiency virus 1. The data set is described as follows: Resistance ratio of EC50 for multidrug-resistant HIV 1 IRLL98 harboring reverse transcriptase K101Q/Y181C/G190a mutant to EC50 for wild type HIV 1 NL4-3 infected in human MT4 cells. It is filed as functional. The procedure, abridged: as §3
In data set [21] the test system is Human immunodeficiency virus 1. Description: Antiviral activity against multidrug-resistant HIV 1 IRLL98 harboring reverse transcriptase K101Q/Y181C/G190a mutant infected in human MT4 cells assessed as virus-induced cytopathic effect after 5 days by MTT assay. The class given is functional, organism-based. Particulars: Human immunodeficiency virus 1, IRLL98, MT4, 120 h. The essentials:
as §2

The subject of data set [22] is Human immunodeficiency virus type 1 reverse transcriptase (Human immunodeficiency virus 1), Q72547 [K103N]. The data set is described as follows: Ratio of MC1220 ID50 to compound ID50 for HIV 1 reverse transcriptase K103N mutant.

SMILES strings stand for the structures.

The term EC50 denotes the concentration that produces a half-maximal response. As usually defined, the CC50 is the concentration giving 50% cytotoxicity. On to `Cc1c(N)nc(Nc2ccc(C#N)cc2)nc1Cc1c(F)cccc1F`, for which the values for the selectivity ratio in data set [1] and in data set [7] were 230000 and above 10, respectively. The Ratio in [2] turned out to be 315; in [3], 2010; in data set [4], 55; in data set [5], 8; in the data set with MT4 it was 2.5. Moreover, the “Ratio EC50” value in [6] was above 10; in data set [13], 41; in data set [14], 352; in [15] it was 756. Also, the 50% effective concentration (EC50) was determined as 0.2 nM in [8], 8.2 nM in data set [10], 70.3 nM in [11] and 151 nM in data set [12]. Moreover, the CC50 in data set [9] is 45900 nM. Also, the ID50 in data set [16] stood at 603 nM; in [17] it was 90 nM; in [18] it was 22100 nM; in [19] it was 11 nM.

In the case of `N#Cc1ccc(Nc2nc(N)cc(Cc3c(F)cccc3F)n2)cc1`, the selectivity ratio in data set [1] is 149000; in data set [7] it was above 10. In addition, the Ratio amounted to 280 in data set [2]; 1570 in data set [3]; 137 in [4]; 15 in data set [5]; 2.5 in the data set with MT4. In addition, the “Ratio EC50” value was above 10 in data set [6], 47 in data set [13], 238 in data set [14] and 361 in data set [15]. The concentration giving a half-maximal response (EC50) in data set [8] amounted to 0.3 nM; in [10], 14.2 nM; in data set [11], 71.4 nM; in [12], 108 nM. The CC50 in [9] is 44600 nM. For the same compound, the ID50 in data set [16] amounted to 1510 nM; in data set [17], 169 nM; in data set [18] it was 17300 nM; in [19], 11 nM.

`Cc1c(Cl)nc(Nc2ccc(C#N)cc2)nc1C(C)c1c(F)cccc1F` (configuration not stated): the selectivity ratio in data set [1] is above 5650. Further, the Ratio in data set [2] came out at 2.6; in data set [3], 386; in [4], 17; in [5], 8.1. The concentration for a half-maximal effect (EC50) in data set [8] was 2.3 nM; in data set [21], 7.8 nM; in [10], 2.3 nM; in data set [11] it was 44 nM; in [12], 60 nM. Moreover, the “Ratio EC50” value is given as 3 in data set [20], 1 in data set [13], 22 in data set [14] and 30 in data set [15]. Further, the CC50 in data set [9] was above 13000 nM. Further, the ID50 in data set [16] was 150 nM; in [17] it was 71 nM; in [18] it was 3400 nM; in data set [19], 8.8 nM.

For `Cc1c(N)nc(Nc2ccc(C#N)cc2)nc1C(C)c1c(F)cccc1F` (configuration not stated), the Ratio in data set [2] was found to be 10; in data set [3] it was 120; in data set [4], 20; in data set [5] it was 1.6; in data set [22], 23; in the data set on MT4, 2.5. In addition, the “Ratio EC50” value in data set [6] is above 10; in [20], 10. In data set [7], the selectivity ratio was above 10. Moreover, the EC50 turned out to be 0.08 nM in data set [8]; 0.82 nM in data set [21]; 34.7 nM in [10]; 39.9 nM in data set [11]; 27.4 nM in [12]. For the same compound, in data set [9], the CC50 is 40500 nM. For the same compound, the ID50 is 282 nM in data set [16], 22 nM in [17], 1680 nM in data set [18] and 14 nM in data set [19].

`Cc1ccnc2c1NC(=O)c1cccnc1N2C1CC1` [NEVIRAPINE]: the half-maximal effective concentration (EC50) in [21] was above 18800 nM; in [10], 6120 nM; in data set [11], above 7510 nM; in data set [12] it was above 7510 nM. Besides, the 50% cytotoxic concentration (CC50) in data set [9] came to 7510 nM. Moreover, the ID50 in data set [18] came to 35000 nM.

With `Cc1cc(C)c(Nc2ccnc(Nc3ccc(C#N)cc3)n2)c(C)c1` [DAPIVIRINE], the 50% effective concentration (EC50) in [8] was 0.03 nM; in [21], 0.3 nM; in [10], 1.2 nM; in data set [11], 1.2 nM. For the same compound, in data set [9], the CC50 was determined as 3040 nM. Further, the ID50 in data set [17] was 100 nM; in data set [18] it was above 1000 nM; in data set [19], 7 nM.

Consider `Cc1c(C(C)c2c(F)cccc2F)nc(N(C)C)[nH]c1=O` (configuration not stated), for which the Ratio was found to be 5 in data set [2], 40 in data set [3], 10 in data set [4] and 5 in data set [5]. In addition, in [21], the EC50 is 205 nM. The CC50 in [9] was above 17000 nM. For the same compound, the ID50 in data set [16] is 1000 nM; in [17], 500 nM; in data set [18], 4000 nM; in data set [19], 100 nM.

Consider `CC(c1cc(N)nc(Nc2ccc(C#N)cc2)n1)c1c(F)cccc1F` (configuration not stated), for which the selectivity ratio in data set [1] is 154000; in [7] it was above 10. The Ratio in [2] worked out at 147; in data set [3] it was 1010; in data set [4] it was 69; in data set [5], 10; in the data set with MT4, 2.5. The “Ratio EC50” value in data set [6] is listed as above 10; in data set [13] it was 27; in data set [14] it was 149; in data set [15] it was 222. Further, the 50% effective concentration (EC50) in data set [8] amounted to 0.3 nM; in [10], 8.2 nM; in data set [11] it was 44.7 nM; in data set [12], 66.6 nM. Also, in data set [9], the half-maximal cytotoxic concentration (CC50) is 46100 nM. Also, the ID50 in data set [16] turned out to be 765 nM; in data set [17], 109 nM; in data set [18], 11100 nM; in [19], 11 nM.
